One assay deals with SN12C. The assay can be described thus: Antiproliferative activity against human renal SN12C cell line. The class given is functional. In outline: (§1)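 Adherent lines grown in RPMI 1640 with 5% fetal bovine serum and 2 mM L-glutamine, plated at 5000–40 000 cells/well and preincubated 24 h. Five drug concentrations were added for 48 h at 37 °C. Cells were fixed with cold TCA (10% final), stained with sulforhodamine B, and read at 515 nm. GI50 is the concentration giving 50% reduction in net protein increase relative to time-zero wells.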

For the next assay, the target named is Tubulin (Bos taurus, UniProt Q6B856+Q862F3). Description: Inhibition of tubulin polymerization was determined at 1.2 mg/mL concentration. Type of assay: functional.
Assay [1] in a line: Mean graph midpoint for growth inhibition of all human cancer cells was determined. Type of assay: functional, Cancer cell lines. The arrangement: unit: µM. In outline:
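Average of GI50 values over about 55 cell lines from the 48-h sulforhodamine B growth assay. Test range was 10^-4 to 10^-8 M, and values beyond it were set to those limits. Compounds with a first MGM of 10 μM or less were tested a second time and a standard deviation was calculated.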

Another assay relates to SF-539. The assay can be described thus: Antiproliferative activity against human CNS SF-539 cell line. The class given is functional. In outline: as §1
The test system of the next assay is CCRF-CEM. Description: Antiproliferative activity against human leukemia CCRF-CEM cell line. Type of assay: functional. In outline: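 Suspension leukemia line grown in RPMI 1640 with 5% fetal bovine serum and 2 mM L-glutamine and preincubated 24 h. Drug was given at five concentrations for 48 h at 37 °C. Settled cells were fixed with 80% TCA (16% final), stained with sulforhodamine B, and read at 515 nm. GI50 was set at 50% reduction in net protein increase versus time-zero wells.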

For another assay, the system named is DU-145. Description: Antiproliferative activity against human prostate DU-145 cell line. The class given is functional. In outline: as §1
A further assay relates to HCT-116. The assay can be described thus: Antiproliferative activity against human colon HCT116 cell line. The class given is functional. In outline: as §1
The test system of the next assay is HOP-62. The assay can be described thus: Antiproliferative activity against human lung HOP-62 cell line. Type of assay: functional. In outline: as §1
The subject of a further assay is UACC-62. The assay can be described thus: Antiproliferative activity against human melanoma UACC-62 cell line. Type of assay: functional. In outline: as §1
A further assay relates to OVCAR-3. Description: Antiproliferative activity against human ovarian OVCAR-3 cell line. Type of assay: functional. In outline:
as §1

Assay [2] relates to MDA-MB-435 (Homo sapiens). The assay can be described thus: Antiproliferative activity against human breast MDA-MB-435 cell line.

Sequence of Tubulin (Q6B856 whole entry): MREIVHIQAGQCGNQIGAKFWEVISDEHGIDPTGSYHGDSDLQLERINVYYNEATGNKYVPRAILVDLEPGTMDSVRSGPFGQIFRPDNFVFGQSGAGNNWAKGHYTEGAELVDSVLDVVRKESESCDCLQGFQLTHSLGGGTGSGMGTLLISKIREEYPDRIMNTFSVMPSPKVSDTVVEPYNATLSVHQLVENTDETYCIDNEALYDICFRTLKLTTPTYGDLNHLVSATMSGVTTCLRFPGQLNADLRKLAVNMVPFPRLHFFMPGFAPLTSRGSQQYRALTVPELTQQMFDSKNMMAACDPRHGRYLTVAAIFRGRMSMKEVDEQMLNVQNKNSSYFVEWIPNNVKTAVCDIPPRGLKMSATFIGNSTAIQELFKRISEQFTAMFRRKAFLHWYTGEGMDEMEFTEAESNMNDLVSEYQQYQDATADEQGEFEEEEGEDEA
Sequence of Tubulin (Q862F3 whole entry): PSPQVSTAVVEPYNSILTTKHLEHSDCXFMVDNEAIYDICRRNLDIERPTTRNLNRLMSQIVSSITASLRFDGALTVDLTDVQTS

As for `O=C(NCCc1ccc(F)cc1)c1cc(/C=C\c2cc(O)ccc2O)ccc1O`, the GI50 (usually the concentration at which growth is held to half of that of the control) is 4 µM with SN12C; 3.8 µM in the assay with SF-539; 1.3 µM in the assay with CCRF-CEM; 15.2 µM with DU-145; 3.8 µM in the assay on HCT-116; 6.3 µM in the assay on HOP-62. The GI50 came out at 2.3 µM with UACC-62, 2.1 µM in the assay with OVCAR-3 and 12.9 µM in assay [2]. Besides, the midpoint of inhibition against Tubulin, the IC50, lay at 4.2 µM. This compound gave an MGM in [1] of 3.5.
Consider `O=C(NCCc1ccc(F)cc1)c1cc(CCc2cc(O)ccc2O)ccc1O`, for which the concentration for 50% growth inhibition (GI50) in the assay on SN12C is 2.1 µM; in the assay with SF-539, 1.8 µM; in the assay with CCRF-CEM it was 0.4 µM; with DU-145 it was 8 µM; in the assay with HCT-116 it was 1 µM; with HOP-62, 2.6 µM. Moreover, the GI50 in the assay on UACC-62 was 2.8 µM; in the assay on OVCAR-3, 1 µM; in [2], 2.3 µM. In addition, the IC50 (commonly the concentration at which inhibition is half-maximal) against Tubulin worked out at 9.7 µM. In assay [1], this compound showed an MGM of 2.8.
As to `CCCCCCNC(=O)c1cc(C#Cc2cc(OC)ccc2OC)ccc1OC`, the 50% growth inhibitory concentration (GI50) in the assay on SN12C was greater than 100 µM; in the assay with SF-539, greater than 100 µM; in the assay with CCRF-CEM it was 7.9 µM; in the assay with DU-145 it was greater than 100 µM; with HCT-116, 6.9 µM; in the assay on HOP-62, 11.8 µM. The 50% growth inhibitory concentration (GI50) was 56.8 µM with UACC-62, greater than 100 µM in the assay with OVCAR-3 and greater than 100 µM in assay [2]. On Tubulin, this compound gave an IC50 greater than 40 µM. Further, in assay [1], the MGM is 31.6.
Take `O=C(NCCc1ccccc1)c1cc(C#Cc2cc(O)ccc2O)ccc1O`: the 50% growth inhibitory concentration (GI50) in the assay with SN12C was 5.7 µM; in the assay with SF-539, 9.6 µM; in the assay on CCRF-CEM it was 0.3 µM; with DU-145 it was 12.7 µM; in the assay on HCT-116, 10.5 µM; in the assay with HOP-62, 10.3 µM. The 50% growth inhibitory concentration (GI50) with UACC-62 came to 1.9 µM; in the assay with OVCAR-3 it was 2.8 µM; in assay [2], 2.9 µM. The same compound displayed an IC50 on Tubulin of 3.7 µM. Moreover, in assay [1], the MGM stood at 3.8.
Consider `COc1ccc(OC)c(/C=C\c2ccc(OC)c(C(=O)NCCc3ccc(F)cc3)c2)c1`, for which the 50% growth inhibitory concentration (GI50) with SN12C is 6.4 µM; with SF-539, 5.9 µM; with CCRF-CEM it was 3.4 µM; in the assay with DU-145 it was greater than 100 µM; in the assay with HCT-116, 3.8 µM; with HOP-62 it was 8.1 µM. Moreover, the GI50 is 3.5 µM with UACC-62, 4.2 µM with OVCAR-3 and 2.1 µM in [2]. At Tubulin, this compound returned an IC50 greater than 40 µM. For the same compound, the MGM in assay [1] was determined as 4.5.
Regarding `CCCCCCNC(=O)c1cc(/C=C\c2cc(OC)ccc2OC)ccc1OC`, the concentration for 50% growth inhibition (GI50) with SN12C came out at 63.1 µM; with SF-539, 23.6 µM; in the assay with CCRF-CEM, 24.7 µM; with DU-145, 45.6 µM; with HCT-116 it was 21.1 µM; in the assay with HOP-62, 31.9 µM. Besides, the results for the concentration for 50% growth inhibition (GI50) (in the assay with UACC-62; with OVCAR-3; in assay [2]) were 25 µM, 16.1 µM and 10.3 µM, respectively. For the same compound, on Tubulin, the IC50 is greater than 40 µM. This compound also displayed an MGM in [1] of 16.6.

Values taken from ChEMBL document CHEMBL1136777, “Synthesis, anticancer activity, and inhibition of tubulin polymerization by conformationally restricted analogues of lavendustin A” (J Med Chem, 2003).
